Test results taken from ChEMBL document CHEMBL4765399, “Design, synthesis, and biological evaluation of 5-((8-methoxy-2-methylquinolin-4-yl)amino)-1H-indole-2-carbohydrazide derivatives as novel Nur77 modulators” (Eur J Med Chem, 2020).
pKd: −log10 of the molar value. The source made the active and inactive calls. The calls are words filed in the database; no cut-off is given here.

Key:
HepG2 [1] = assay: Induction of apoptosis in human HepG2 cells assessed as early apoptotic cells at 2 uM incubated for 12 hrs by Annexin V-FITC/PI staining based flow cytometry (reference value: 3.99 to 5.35%); format: functional
HepG2 [2] = assay: Induction of autophagy in human HepG2 cells assessed as increase in GFP-LC3 puncta formation at 2 uM after 6 hrs by fluorescence microscopic method; format: functional, cell-based
In short: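 HepG2, or HepG2 and shNur77 HepG2, transfected with GFP-LC3, then given vehicle or 2.0 µM for 6 h; GFP-LC3 puncta visualised by fluorescence microscopy alongside phase-contrast images.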

HepG2 [3] = assay: Antitumor activity against human HepG2 cells xenografted in BALB/c mouse assessed as induction of autophagy by measuring increase in Beclin1 level in tumor tissue at 10 to 20 mg/kg/day, ip administered for 15 days by western blot analysis; format: functional, organism-based; conditions: dose 10-20 mg/kg/day, time 15.0 day
In short: (§1)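 HepG2 cells (5×10^6) injected subcutaneously into flanks of 4-week-old male Balb/c nude mice. At about 100 mm³, 15 mice were randomized to vehicle, 10 or 20 mg/kg i.p. once daily for 15 days. Tumors were then excised for immunostaining of paraffin sections (5 μm) or for western blot.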

HepG2 [4] = assay: Upregulation of Nur77 expression in human HepG2 cells pretreated with nuclear export inhibitor, LMB followed by incubation with compound for 12 hrs by western blot analysis; format: functional, cell-based
[5] = target: T1, Nuclear receptor subfamily 4immunitygroup A member 1 (Homo sapiens, UniProt P22736); assay: Binding affinity to Nur77 ligand binding domain (unknown origin) assessed as dissociation constant by surface plasmon resonance analysis
T1 sequence (P22736 whole entry, the tested form may be a part): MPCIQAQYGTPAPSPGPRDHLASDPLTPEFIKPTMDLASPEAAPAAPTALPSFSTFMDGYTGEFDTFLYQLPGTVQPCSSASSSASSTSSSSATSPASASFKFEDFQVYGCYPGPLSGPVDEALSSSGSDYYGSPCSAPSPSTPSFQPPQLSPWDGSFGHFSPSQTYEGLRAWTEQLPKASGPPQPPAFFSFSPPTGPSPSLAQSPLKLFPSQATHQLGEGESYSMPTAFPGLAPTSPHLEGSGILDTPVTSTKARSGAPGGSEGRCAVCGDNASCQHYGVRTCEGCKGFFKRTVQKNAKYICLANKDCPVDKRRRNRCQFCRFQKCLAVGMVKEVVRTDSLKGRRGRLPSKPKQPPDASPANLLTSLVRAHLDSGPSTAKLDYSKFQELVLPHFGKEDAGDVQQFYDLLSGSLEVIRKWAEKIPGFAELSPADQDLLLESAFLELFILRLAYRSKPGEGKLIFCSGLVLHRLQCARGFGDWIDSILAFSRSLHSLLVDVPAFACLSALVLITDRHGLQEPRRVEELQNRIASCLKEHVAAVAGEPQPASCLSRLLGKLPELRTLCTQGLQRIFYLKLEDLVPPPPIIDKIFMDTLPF
In short: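 SPR with Nur77-LBD, analyte injected at a series of concentrations; KD (equilibrium dissociation constant) and association/dissociation kinetics derived from the sensorgrams.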

HepG2 [6] = assay: Induction of apoptosis in human HepG2 cells assessed as late apoptotic cells at 2 uM incubated for 12 hrs by Annexin V-FITC/PI staining based flow cytometry (reference value: 1.1 to 2.75%); format: functional
HepG2 [7] = assay: Induction of endoplasmic reticulum stress in human HepG2 cells assessed as increase in p-EIF2a expression at 2 uM measured after 1 to 4 hrs by Western blot analysis; format: functional, cell-based; conditions: time 1-4 hrs
In short: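 HepG2 exposed to 2.0 µM over a time course; Nur77, Bip, p-EIF2a, TRB3 and LC3 levels followed by Western blot of RIPA lysates.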

HepG2 [8] = assay: Induction of apoptosis in human HepG2 cells assessed as Bax/Bcl-2 ratio at 2 uM pretreated with ER stress inhibitor, 4-PBA for 2 hrs followed by incubation with compound for 12 hrs by Western blot analysis; format: functional, cell-based
HepG2 [9] = assay: Induction of endoplasmic reticulum stress in Nur77 […] human HepG2 cells assessed as CHOP protein expression at 2 uM incubated for 6 to 12 hrs by Western blot analysis; format: functional, cell-based; conditions: time 6-12 hrs
In short: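 HepG2 and shNur77 HepG2 exposed to DMSO or 2.0 µM for 6 and 12 h; lysates immunoblotted for TRB3, Bip, CHOP and Nur77 (SDS-PAGE, nitrocellulose, overnight primary antibodies, HRP secondary, chemiluminescence).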

HepG2 [10] = assay: Induction of autophagy in human HepG2 cells assessed as increase in Beclin 1 expression measured after 12 hrs by Western blot analysis; format: functional, cell-based; conditions: dose 0.5-2 µM
In short: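 HepG2, QGY-7703 and SMMC-7721 treated with graded concentrations for 12 h. Lysed in RIPA with inhibitors; 40-80 µg protein separated by SDS-PAGE, blotted to nitrocellulose, blocked 1 h in 5% milk, primary antibodies overnight (LC3, Beclin1, Bip, CHOP, TRB3), HRP secondaries, chemiluminescence.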

HepG2 [11] = assay: Antitumor activity against human HepG2 cells xenografted in BALB/c mouse assessed as tumor weight at 10 mg/kg/day, ip administered for 15 days (reference value: 0.86 +/- 0.18 g); format: functional; conditions: dose 20 mg/kg/day; time 15 day; in the assay text read “20 mg/kg/day” for “10 mg/kg/day”
In short: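 Subcutaneous flank xenograft of 5×10^6 HepG2 cells in 4-week-old male Balb/c nude mice. At about 100 mm³, 15 mice were randomized into three groups: vehicle, 10 or 20 mg/kg i.p. daily for 15 days. Tumor size was measured every day, and tumors were excised and weighed at the end.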

HepG2 [12] = assay: Antiproliferative activity against human HepG2 cells assessed as reduction in cell viability at 2 uM by MTT assay; format: functional, cell-based; conditions: time 12-48 hrs, TDE = time-dependent effect
In short: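 Cells treated with 2.0 µM over a time course; viability read by MTT. HepG2, SMMC-7721 kept in DMEM, QGY-7703 in RPMI 1640, with 10% FBS at 37 °C and 5% CO2.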

[13] = target: T1, Nuclear receptor subfamily 4immunitygroup A member 1; assay: Modulation of Nur77 in human HepG2 cells assessed as induction of nuclear […] pretreated with nuclear export inhibitor, LMB followed by incubation with compound for 12 hrs by fluorescence microscopic analysis; format: cell-based
[14] = target: T1, Nuclear receptor subfamily 4immunitygroup A member 1; assay: Binding affinity to Nur77 ligand binding domain (unknown origin) assessed as decrease in fluorescence intensity of protein at 332 nm at 0.2 to 4 uM by fluorescence titration based analysis; conditions: filed as modulator, dose 0.2-4 µM
In short: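 Intrinsic tryptophan fluorescence quench: 1 μM Nur77-LBD titrated with 0–4 μM ligand in about 0.2 μM steps (20 points). After 30 min at room temperature, read at 25 °C, excitation 280 nm, emission 340 nm. KD fitted to a two-state 1:1 complex model.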

Mus musculus = assay: Upregulation of Nur77 expression in tumor tissue of BALB/c mouse xenografted with human HepG2 cells at 10 to 20 mg/kg/day, ip administered for 15 days by immunohistochemical analysis; format: functional, organism-based; conditions: dose 10-20 mg/kg/day, time 15.0 day
In short: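 Tumours taken from HepG2 xenograft mice after 15 days of daily i.p. dosing (10 or 20 mg/kg) or vehicle. Fixed in 4% paraformaldehyde, paraffin-embedded, cut into 5 µm sections. Immunostained with anti-Nur77 at 1:200.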

HepG2 [15] = assay: Induction of morphological changes in human HepG2 cells assessed as reduction in cell number at 1 to 2 uM incubated for 6 to 12 hrs by phase contrast microscopic analysis; format: functional, cell-based; conditions: dose 1-2 µM, time 6-12 hrs
In short: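 HepG2 cells given graded concentrations; morphology monitored at set time points by phase-contrast optical microscopy.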

HepG2 [16] = assay: Antitumor activity against human HepG2 cells xenografted in BALB/c mouse assessed as induction of autophagy by measuring increase in LC3-II level in tumor tissue at 10 to 20 mg/kg/day, ip administered for 15 days by immunohistochemical analysis; format: functional, organism-based; conditions: dose 10-20 mg/kg/day, time 15.0 day; in short: as §1
HepG2 [17] = assay: Induction of apoptosis in human HepG2 cells assessed as necrotic cells at 1 uM incubated for 12 hrs by Annexin V-FITC/PI staining based flow cytometry (reference value: 0.068%); format: functional
HepG2 [18] = assay: Upregulation of Nur77 expression in human HepG2 cells incubated for 6 hrs by Western blot analysis; format: functional, cell-based; conditions: dose 0.5-2 µM
In short: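 HepG2, QGY-7703 and SMMC-7721 cells treated with the indicated concentrations for 6 h. HepG2 also given 2.0 µM over a time course. Lysis in RIPA with protease and phosphatase inhibitors; 40-80 µg protein by SDS-PAGE, nitrocellulose transfer. Membranes blocked with 5% milk, primary antibody overnight, HRP secondary, chemiluminescence. GAPDH as loading control.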

pKd [5]: 5.45 | Activity ([5]; filed as modulator): Dose-dependent effect | Activity [13]: inactive | Activity [14]: Active
Compound: COc1cccc2c(Nc3ccc4[nH]c(C(=O)N/N=C/c5ccc(SC)cc5)cc4c3)cc(C)nc12
Activity (HepG2 [1]): 13% | Activity (HepG2 [2]): Active | Activity (HepG2 [3]): Active | Activity (HepG2 [4]): Active | Activity (HepG2 [6]): 55.6% | Activity (HepG2 [7]): Active | Activity (HepG2 [8]): inactive | Activity (HepG2 [9]): inactive | Activity (HepG2 [10]): Dose-dependent effect | Activity (HepG2 [11]): 0.24 g | Activity (HepG2 [12]): Tde | Activity (Mus musculus): Active | Activity (HepG2 [15]): Active | Activity (HepG2 [16]): Active | Activity (HepG2 [17]): 0.41% | Activity (HepG2 [18]): Dose-dependent effect
